# Experiment: Toxicity liver stage against HepG2, at 10uM
# Assay type: cell-based
# Parameters: test concentration 10 uM, cell line HepG2-A16-CD81EGFP
# Conditions: human, HepG2-A16-CD81EGFP cells; read-out: INHIBITION
# Summary of the method: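 Uninfected HepG2-A16-CD81EGFP cells, 3 × 10^3 per well, 1536-well, plated on prespotted compound at 10 μM final, parasite-free screening media added to match infected plates; puromycin 10 μM positive, DMSO 0.5% negative; run in parallel with 48 h PbLuc assay at 37 °C, 5% CO2; viability by CellTiter-Glo luminescence, normalized to controls.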
row,SMILES,cytotoxicity at 10 µM [%]
1,COC(=O)c1cccc2nc([C@H]3CCN(CC(C)C)C3)oc12,-2.13
2,CCS(=O)(=O)c1ccc2oc([C@H]3CCN(CC4CCCCC4)C3)nc2c1,41
3,COc1cc(OC)c2c(=O)oc(CC(O)CC(C)=O)cc2c1 (stereo not drawn),5.73
4,Cc1nn2cnnc2c(C)c1CCC(=O)Nc1nc2c(s1)CCC2,-0.674
5,Cc1ccc(C(=O)N2CCC3(CCC(C(=O)NCC4CC4)O3)CC2)o1 (stereo not drawn),6.85
6,Cc1cccc(S(=O)(=O)N2CCCC3(CCCN3S(C)(=O)=O)C2)c1 (stereo not drawn),7.28
7,Cc1csc([C@H]2C[C@@H]3CCN(Cc4cnn(C)c4)C[C@H]3O2)n1,-3.9
8,Cn1cc(CN2CCC3(CCCN(C(=O)c4cscn4)C3)C2)cn1 (stereo not drawn),1.71
9,COCCN1C(=O)CCC12CCCN(c1ncc(F)cn1)CC2 (stereo not drawn),-8.92
10,O=C1CC(c2ccc(C(=O)O)cc2)c2ncn(-c3cccc(Cl)c3)c2N1 (stereo not drawn),-2.17
11,CCOC(=O)CCNC(=O)N1CCN(c2nc3ccccc3n2C)CC1,4.88
12,O=C(NCc1ccccn1)c1nnn(-c2ccc(Br)cc2)n1,1.47
13,O=C(Cc1ccsc1)N1CCn2cc(CN3CCCC3)nc2C1,-14.2
14,NC(=O)c1nc(-c2ccc(Cl)cc2Cl)oc1N,2.66
15,O=C(Cn1cc(I)cn1)N1CCc2ccccc2C1,11.2
16,CSc1nsc(NC(=O)c2cc(C3CC3)nn2C)n1,6.86
17,COCCN1CCC(c2cncc(N(C)C)n2)CC1,-25.5
18,COc1ccnc(N(C)Cc2csc(C)n2)n1,-2.62
19,CC(C(=O)N(C)Cc1ccco1)n1cncn1 (stereo not drawn),4.4
20,O=C(CN1CCS(=O)(=O)CC1)Nc1ccc(N2CCCC2)nc1,10.3
21,CC(C)c1nnc2n1CCN(Cc1cccc3c1OCCO3)C2,-1.26
22,O=C(NCCOc1cccc(Cl)c1Cl)N1CCC2(CC1)OCCO2,-3.36
23,CC(C)c1nnc(CN2CC(n3cccn3)Cc3ccccc32)o1 (stereo not drawn),-146

row,SMILES,cytotoxicity at 10 µM [%]
1,Cc1cnn(CCNc2cnc3ccccc3n2)c1,11.4
2,O=C(Nc1cnn(-c2ccccc2Cl)c1)NC1CCC(O)CC1 (stereo not drawn),-2.49
3,CC(O)CN1CCN(Cc2coc(-c3ccccc3Cl)n2)CC1 (stereo not drawn),-4.73
4,Cc1nc(C)c(C(=O)N2CCc3c(Cl)cccc32)o1,-1.55
5,CSc1ccc(NCC(=O)NCC2CC2)cc1F,0.936
6,CN(Cc1cc(Br)cn1C)C(=O)c1cscn1,-0.37
7,O=C(NS(=O)(=O)Cc1cc(-c2ccccc2)no1)C1CCOCC1,-2.85
8,Cc1ccc(-c2cc(C(=O)NCCN3CCOCC3)n[nH]2)s1,-6.45
9,Cc1ccnc(C(NC(=O)c2ncoc2C)C2CC2)n1 (stereo not drawn),12.7
10,Cc1ccc(C(=O)NCCNC(=O)c2cncnc2C)cc1F,3.91
11,COc1ccc(C(=O)NCCNC(=O)c2cncnc2C)cc1,7.98
12,O=C(NCCNc1ncccn1)NCc1cccc(OC(F)F)c1,-2.64
13,Cn1nc(CC(C)(C)C)cc1NC(=O)c1ccc(CNC(N)=O)cc1,-1.78
14,Cc1ccsc1CN(C)C(=O)c1ccc(N2CCOCC2)c(F)c1,11.1
15,c1cnn(CC2CN(Cc3csc(-c4ccsc4)n3)CCO2)c1 (stereo not drawn),3.23
16,Cc1ccc(-c2ccsc2C(=O)NC2CCS(=O)(=O)C2)cc1 (stereo not drawn),1.07
17,CC(Cn1cccn1)NC(=O)Nc1cccnc1 (stereo not drawn),-2.9
18,COc1ccc(NC(=O)NC(C)Cn2cccn2)cn1 (stereo not drawn),-5.72
19,CC(C)CC(CCO)CNC(=O)N1CC(C)(C)C1(C)C (stereo not drawn),-2.48
20,CC(C)Cn1cnnc1C1CCCN1C(=O)c1cc2ccccn2c1 (stereo not drawn),-0.384
21,Cc1cnn(C2CCCN(C(=O)c3c(C)oc4nc[nH]c(=O)c34)C2)c1 (stereo not drawn),-6.62
22,CCS(=O)(=O)N(C)C1CCN(Cn2ccc(-c3ccc(F)cc3)n2)CC1,1.95
23,Cn1ccc(CNC(=O)N2CCCC3(C2)OCCO3)c1,7.6

row,SMILES,cytotoxicity at 10 µM [%]
1,O=C1CCCc2[nH]c(=O)c(C(=O)N(CC3CCCCC3)C3CC3)cc21,-2.56
2,CN(Cc1cnccn1)C(=O)Nc1cc(F)cc(N2CCCC2)c1,1.8
3,CN1CCc2c(NC(=O)NCc3ccccc3Cl)cccc21,3.65
4,CN1CCCN(C(=O)c2ccn3ccnc3c2)CC1,-2.38
5,COCCNC(=O)N1CCN(C(=O)Cc2ccccc2F)CC1,-8.85
6,CC(C)c1nnc2n1CCN(Cc1nc3c(F)cccc3[nH]1)C2,-9.14
7,Cc1ncsc1C(=O)OCCN1CCCCCC1=O,-4.27
8,COc1ccnc(N2CCN(C(=O)c3cnn(C)c3C3CC3)CC2)n1,-2.88
9,Cc1ccc(C(=O)NCC2(O)CCOCC2)cc1Br,-1.3
10,COC(=O)c1sccc1NC(=O)C1CCCN1C(=O)c1ccco1 (stereo not drawn),20.3
11,O=C(NCCCn1cccn1)C1(c2ccc(Br)cc2)CC1,-0.0323
12,N#Cc1ccc(CNCC(C(=O)N2CCOCC2)c2ccccc2)cc1 (stereo not drawn),-11.9
13,Cc1csc2c(=O)n(CCN3CCNCC3)cnc12,-3.5
14,COc1cc(F)ccc1C(C(=O)O)N(C)Cc1ccon1 (stereo not drawn),-5.31
15,O=C(NCC1COCCO1)c1csc(Cc2ccccc2)n1 (stereo not drawn),-0.857
16,CCOc1ccccc1-n1c(CNC)n[nH]c1=O,-2.98
17,CC(C)n1cnnc1CN1CCC2(CCCN(C3CCCCC3)C2=O)C1 (stereo not drawn),-123
18,CCc1cc(NCCS(=O)(=O)N(C)C)nc(N2CCOCC2)n1,1.44
19,CCn1c(N)nc2cc(C(=O)N3CCCN(C)CC3)cnc21,-2.43
20,O=c1n(Cc2ncccn2)nc(C2CCNCC2)n1-c1ccccc1,-9.62
21,CCC(CO)N(Cc1ccsc1)Cc1cccc(O)c1 (stereo not drawn),0.616
22,Cc1cc(CC(=O)N2CCN(C)[C@@H]3CS(=O)(=O)C[C@@H]32)ccc1F,-3.89
23,COc1cc(C)ccc1OCCN1CC[C@@]2(O)CCNC[C@H]2C1,-157

row,SMILES,cytotoxicity at 10 µM [%]
1,CCn1nc(C)c(CN(CCOC)C(=O)c2ccc(=O)[nH]n2)c1C,-2.27
2,CC(C)C1CN(c2ncccc2Cl)CCC(=O)N1Cc1ccc(F)cc1 (stereo not drawn),2.41
3,Cc1ccc(CN2CCN(C(=O)C3CCC3)[C@@H]3CS(=O)(=O)C[C@@H]32)cc1C,2.09
4,CCn1ccnc1CNc1nccc(-c2cn(C)nc2C)n1,-4.6
5,NC(=O)c1cccc(CC2CCN(C(=O)Cn3cnnn3)C2)c1 (stereo not drawn),0.557
6,CC(C)CN1CC(C(=O)N(C)CCc2cn[nH]c2)CC1=O (stereo not drawn),-4.1
7,CN1CCCC(c2nc3c([nH]2)CC(C)(C)CNC3=O)C1 (stereo not drawn),9.01
8,Cc1csc(S(=O)(=O)N2CCN(C)C3(CCC(=O)N(C)CC3)C2)c1 (stereo not drawn),1.67
9,Cc1ncc(CC(=O)N2CCCC(COc3ccccc3F)C2)c(=O)[nH]1 (stereo not drawn),-151
10,CN(CCc1ccccn1)C(=O)c1cn(CCN2CCNCC2)nn1,-8.48
11,CCCn1ncc(C(=O)NCCc2[nH]nc3c2CCCC3)c1C,-6.63
12,CCc1cnc(NCCSc2cnn[nH]2)nc1,-10.4
13,Cc1cnc(C(=O)N2CCCC(Cn3cc(C4CC4)nn3)C2)cn1 (stereo not drawn),-1.15
14,Cc1nc(CN2CCCN(c3nccs3)CC2)no1,-3.62
15,CC(C)OCCCNC(=O)CS(=O)(=O)Cc1cccc(Cl)c1,5.44
16,O=C(CC1CCCCC1)NC1CCCCNC1=O (stereo not drawn),6.82
17,c1ccc(OCCCN2CCOC(CNc3cccnn3)C2)cc1 (stereo not drawn),-0.906
18,NC(=O)C1CN(C(=O)Nc2ccccc2Oc2ccccc2Cl)CCO1 (stereo not drawn),-10.5
19,CCCNC(=O)C1CCCN(Cc2csc(C(C)(C)C)n2)C1 (stereo not drawn),-3.14
20,CCn1cc(NC(=O)NCC(C)N(C)C2CC2)cn1 (stereo not drawn),-3.54
21,CCN1CCOC(CNCc2cccc(OCc3ccccn3)c2)C1 (stereo not drawn),-13.4
22,Cc1ncc2c(n1)CCN(CCCc1nc3ccccc3o1)C2,-18.7
23,CCn1nc2c(cc1=O)CN(Cc1coc(-c3ccccc3)n1)CC2,-10.9

row,SMILES,cytotoxicity at 10 µM [%]
1,CCc1nc(CN2CCc3c(ncn3C3CC3)C2)cs1,-1.59
2,CC(C1CC1)N(C)C(=O)c1ccc(-n2ncc(C#N)c2N)cc1 (stereo not drawn),3.51
3,Cc1cnn(CC2CCCN2C(=O)c2cccc(F)c2F)c1 (stereo not drawn),-1.3
4,CCCc1nc(C)c(C(=O)NCCN2CCOCC2)s1,-7.75
5,O=C(c1cn(-c2ccccc2)nn1)N1CCCC(n2cccn2)C1 (stereo not drawn),-7.85
6,Cc1nn(C)c(Cl)c1C1CCCN1C(=O)c1ccnc(N(C)C)c1 (stereo not drawn),-6.73
7,Cc1nnc(N2CCC(NS(C)(=O)=O)CC2)c(C#N)c1C,-5.13
8,CC(c1nc(C2CC2)no1)N1CCN(Cc2cccnc2)CC1 (stereo not drawn),-6.18
9,CN(C)CC1CN(Cc2cccc(C#N)c2)Cc2nccn2C1 (stereo not drawn),-124
10,Cc1ccc2c(n1)N(CC1CC1)CCN(S(=O)(=O)C1CC1)C2,12.4
11,CN(C)C(=O)N1CCC2(CC1)CN(CC1CC1)CC21CCNC1=O (stereo not drawn),3.67
12,O=C(Cc1cccnc1)N1CCCC2(CCN(C3CCOCC3)C2)C1 (stereo not drawn),-1.45
13,COc1c(CNC2CCCOc3ccc(F)cc32)c(C)nn1C (stereo not drawn),1.51
14,CCN(C)c1ncnc2c1CCN(C(=O)N(C)C)CC2,-0.0197
15,O=S(=O)(C1CC1)N1C[C@@H]2CN(Cc3ccoc3)CCO[C@@H]2C1,-142
16,c1cn(-c2cncc(C3CCNCC3)n2)cn1,-32.5
17,Cc1ccc(C(=O)N2CCc3ncnc(-c4cnn(C)c4)c3CC2)cn1,7.83
18,Cc1ccc(CN2CCC3(CC2)CC(CC(=O)NC(C)C)CO3)s1 (stereo not drawn),-1.72
19,CCO[C@H]1CO[C@@]2(CCCN(Cc3scnc3C)C2)C1,-137
20,CC(C)OC(=O)N1C[C@@H]2CC[C@H]1CN(C(=O)c1ccccc1)C2,0.608
21,O=C(c1ccncc1)N1C[C@H]2CC[C@@H](C1)N(S(=O)(=O)c1cccnc1)C2,-3.51

# Source: ChEMBL document CHEMBL4513216, “Probing the Open Global Health Chemical Diversity Library for Multistage-Active Starting Points for Next-Generation Antimalarials” (ACS Infect Dis, 2020)
